The source made the active and inactive calls. The calls are words filed in the database; no cut-off is given here.
How the values were obtained:
HUVEC [1] = test: Effect on MSMP gene expression in serum-starved HUVEC after 6 hrs by microarray analysis relative to control; type: functional, Homo sapiens
Method in brief: (§1)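 Serum-starved confluent HUVEC (pooled from 3–5 donors, passage ≤4) were treated with 2 μM compound or vehicle in 2.5% FBS for 6 h or 24 h, and total RNA was isolated. Hybridization was on Illumina Human-HT12. Data were processed with bgAdjust, vst and rsn normalization. Changes versus DMSO were called by moderated paired t-test at p < 0.05 and |log2 fold change| > 0.5.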

HUVEC [2] = test: Effect on RNVU1-18 gene expression in serum-starved HUVEC after 24 hrs by microarray analysis relative to control; type: functional, Homo sapiens
Method in brief: (§2)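 Confluent serum-starved HUVEC (primary, pooled from 3–5 donors, passage ≤4) treated with 2 μM compound or DMSO vehicle in 2.5% FBS for 6 h or 24 h. Total RNA hybridized to Illumina Human-HT12 arrays, background-corrected, vst-transformed and rsn-normalized. Differential expression versus DMSO by moderated paired t-test (p < 0.05, |log2 fold change| > 0.5).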

HUVEC [3] = test: Effect on CDC20 gene expression in serum-starved HUVEC after 24 hrs by microarray analysis relative to control; type: functional, Homo sapiens
Method in brief: (§3)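 Serum-starved confluent HUVEC treated with 2 μM compound or DMSO in 2.5% FBS for 6 h or 24 h; RNA hybridized to Illumina Human-HT12 arrays. Data background-corrected, vst-transformed and rsn-normalized. Differential probes called by moderated paired t-test (limma) at p < 0.05 and log2 fold change >|0.5| vs DMSO.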

HUVEC [4] = test: Effect on SPC24 gene expression in serum-starved HUVEC after 6 hrs by microarray analysis relative to control; type: functional, Homo sapiens; method in brief: as §2
HUVEC [5] = test: Effect on RNVU1-7 gene expression in serum-starved HUVEC after 24 hrs by microarray analysis relative to control; type: functional, Homo sapiens; method in brief: as §2
HUVEC [6] = test: Effect on ASPM gene expression in serum-starved HUVEC after 24 hrs by microarray analysis relative to control; type: functional, Homo sapiens; method in brief: as §3
HUVEC [7] = test: Effect on MSMP gene expression in serum-starved HUVEC after 24 hrs by microarray analysis relative to control; type: functional, Homo sapiens; method in brief: as §1
HUVEC [8] = test: Effect on BIRC5 gene expression in serum-starved HUVEC after 24 hrs by microarray analysis relative to control; type: functional, Homo sapiens; method in brief: as §3
Mus musculus [9] = test: Toxicity in C57BL/6 mouse allografted with mouse LLC cells assessed as effect on vital organs at 0.05 to 0.2 mg/kg, ip administered thrice a week for 2 weeks starting 24 hrs before tumor implantation by haematoxylin-eosin staining-based microscopic analysis; type: organism-based; details: in vivo
Method in brief: (§4)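 Male C57BL/6 mice, 6–8 weeks old, in groups of 5–6, received 5×10^5 LLC cells sc in the right flank. Compound (0.05–0.2 mg/kg) or DMSO vehicle was given ip thrice weekly for 2 weeks, starting 24 h before implantation. Mice were weighed and examined clinically every other day. At end-point, kidney, lung, spleen, liver and heart sections were H&E-stained and examined microscopically.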

HUVEC (Homo sapiens) [10] = test: Antiproliferative activity against human HUVEC cells assessed as decrease in VEGF-165-induced cell growth at 0.5 to 2 uM after 24 to 48 hrs by CyQUANT cell proliferation assay
HUVEC [11] = test: Effect on RNA28S5 gene expression in serum-starved HUVEC after 6 hrs by microarray analysis relative to control; type: functional, Homo sapiens; method in brief: as §1
HUVEC [12] = test: Effect on ZWINT gene expression in serum-starved HUVEC after 6 hrs by microarray analysis relative to control; type: functional, Homo sapiens; method in brief: as §1
HUVEC [13] = test: Effect on UBE2C gene expression in serum-starved HUVEC after 6 hrs by microarray analysis relative to control; type: functional, Homo sapiens; method in brief: as §2
HUVEC [14] = test: Effect on ERAP2 gene expression in serum-starved HUVEC after 6 hrs by microarray analysis relative to control; type: functional, Homo sapiens
Method in brief: (§5)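 Confluent, serum-starved HUVEC (pooled from 3–5 donors, passage ≤4) treated with 2 μM compound or vehicle with 2.5% FBS for 6 h or 24 h. Total RNA hybridized to Illumina Human-HT12 arrays. Data were background-corrected, vst-transformed and rsn-normalized. Hits called by moderated paired t-test versus DMSO-treated cells, p < 0.05 and log2 fold change >|0.5|.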

HUVEC [15] = test: Effect on DLC1 gene expression in serum-starved HUVEC after 6 hrs by microarray analysis relative to control; type: functional, Homo sapiens; method in brief: as §5
HUVEC [16] = test: Effect on PTTG1 gene expression in serum-starved HUVEC after 24 hrs by microarray analysis relative to control; type: functional, Homo sapiens; method in brief: as §2
Mus musculus [17] = test: Toxicity in C57BL/6 mouse allografted with mouse LLC cells at 0.05 to 0.2 mg/kg, ip administered thrice a week for 2 weeks starting 24 hrs before tumor implantation by clinical test; type: organism-based; details: in vivo; method in brief: as §4
HUVEC [18] = test: Effect on KIFC1 gene expression in serum-starved HUVEC after 6 hrs by microarray analysis relative to control; type: functional, Homo sapiens; method in brief: as §1
HUVEC [19] = test: Effect on CALD1 gene expression in serum-starved HUVEC after 6 hrs by microarray analysis relative to control; type: functional, Homo sapiens; method in brief: as §3
HUVEC [20] = test: Effect on SPC24 gene expression in serum-starved HUVEC after 24 hrs by microarray analysis relative to control; type: functional, Homo sapiens; method in brief: as §2
HUVEC [21] = test: Effect on GNG12 gene expression in serum-starved HUVEC after 6 hrs by microarray analysis relative to control; type: functional, Homo sapiens; method in brief: as §5
HUVEC [22] = test: Effect on CENPA gene expression in serum-starved HUVEC after 24 hrs by microarray analysis relative to control; type: functional, Homo sapiens; method in brief: as §3
HUVEC [23] = test: Effect on CCNB2 gene expression in serum-starved HUVEC after 24 hrs by microarray analysis relative to control; type: functional, Homo sapiens; method in brief: as §3
HUVEC (Homo sapiens) [24] = test: Antiproliferative activity against human HUVEC cells assessed as decrease in VEGF-165-induced cell growth at 0.5 to 2 uM after 24 to 48 hrs by MTT assay
HUVEC [25] = test: Effect on CCNB2 gene expression in serum-starved HUVEC after 6 hrs by microarray analysis relative to control; type: functional, Homo sapiens; method in brief: as §3
HUVEC [26] = test: Effect on RNVU1-7 gene expression in serum-starved HUVEC after 6 hrs by microarray analysis relative to control; type: functional, Homo sapiens; method in brief: as §2
HUVEC [27] = test: Effect on PTTG1 gene expression in serum-starved HUVEC after 6 hrs by microarray analysis relative to control; type: functional, Homo sapiens; method in brief: as §1
HUVEC [28] = test: Effect on ERAP2 gene expression in serum-starved HUVEC after 24 hrs by microarray analysis relative to control; type: functional, Homo sapiens; method in brief: as §5
HUVEC [29] = test: Effect on RNVU1-18 gene expression in serum-starved HUVEC after 6 hrs by microarray analysis relative to control; type: functional, Homo sapiens; method in brief: as §1
HUVEC [30] = test: Effect on UBE2C gene expression in serum-starved HUVEC after 24 hrs by microarray analysis relative to control; type: functional, Homo sapiens; method in brief: as §2
HUVEC [31] = test: Effect on DLGAP5 gene expression in serum-starved HUVEC after 24 hrs by microarray analysis relative to control; type: functional, Homo sapiens; method in brief: as §5
HUVEC [32] = test: Effect on KIF22 gene expression in serum-starved HUVEC after 6 hrs by microarray analysis relative to control; type: functional, Homo sapiens; method in brief: as §1
HUVEC [33] = test: Effect on DLGAP5 gene expression in serum-starved HUVEC after 6 hrs by microarray analysis relative to control; type: functional, Homo sapiens; method in brief: as §5
HUVEC [34] = test: Effect on MMP1 gene expression in serum-starved HUVEC after 24 hrs by microarray analysis relative to control; type: functional, Homo sapiens; method in brief: as §1

SMILES | log2FC (HUVEC [1]) | log2FC (HUVEC [2]) | log2FC (HUVEC [3]) | log2FC (HUVEC [4]) | log2FC (HUVEC [5]) | log2FC (HUVEC [6]) | log2FC (HUVEC [7]) | log2FC (HUVEC [8]) | Activity (Mus musculus [9]) | Activity (HUVEC (Homo sapiens) [10]) | log2FC (HUVEC [11]) | log2FC (HUVEC [12]) | log2FC (HUVEC [13]) | fold change (FC) (HUVEC [14]) | log2FC (HUVEC [15]) | log2FC (HUVEC [16]) | Activity (Mus musculus [17]) | fold change (FC) (HUVEC [18]) | fold change (FC) (HUVEC [19]) | log2FC (HUVEC [20]) | other results
COc1ccc(Cn2nc(-c3ccccc3)c3cc(Cl)nc(N4CCNCC4)c32)cc1 | -0.0237 | -0.1577 | -0.6535 | 0.1186 | -0.1037 | -0.5316 | -0.6932 | -0.6034 | Non-Toxic | Active | -0.7662 | 0.1395 | -0.1374 | 0.5171 | 0.5758 | -0.6261 | Non-Toxic | 0.0022 | 0.5218 | -0.732 | fold change (FC) (HUVEC [21]): 0.5853; log2FC (HUVEC [22]): -0.5592; log2FC (HUVEC [23]): -0.5884; Activity (HUVEC (Homo sapiens) [24]): Active; log2FC (HUVEC [25]): -0.1297; log2FC (HUVEC [26]): -0.5056; log2FC (HUVEC [27]): -0.1057; log2FC (HUVEC [28]): 0.2703; log2FC (HUVEC [29]): -0.6107; log2FC (HUVEC [30]): -0.5278
COc1ccc(Cn2nc(-c3ccccc3)c3cc(Nc4ccc(N5CCN(C)CC5)cc4)nc(N4CCN(C)CC4)c32)cc1 |  | -0.0118 | -0.9562 | -0.1032 | 0.1142 | -0.6736 |  | -0.6896 | Non-Toxic | Active | -1.164 | -0.3223 | -0.2671 | 0.5068 |  | -0.8594 | Non-Toxic | -0.2068 | 0.5101 | -0.7666 | log2FC (HUVEC [31]): -0.8206; log2FC (HUVEC [22]): -0.6147; log2FC (HUVEC [23]): -0.7404; fold change (FC) (HUVEC [32]): -0.1033; Activity (HUVEC (Homo sapiens) [24]): Active; log2FC (HUVEC [25]): -0.1003; log2FC (HUVEC [26]): -0.536; log2FC (HUVEC [27]): -0.1804; log2FC (HUVEC [28]): 0.0121; log2FC (HUVEC [29]): -0.6156; fold change (FC) (HUVEC [33]): 0.1107; log2FC (HUVEC [34]): 0.5814; log2FC (HUVEC [30]): -0.9349
COc1ccc(Cn2nc(-c3ccccc3)c3cc(Nc4ccc(N5CCN(C)CC5)cc4)nc(N4CCNCC4)c32)cc1 | -0.0154 |  |  |  |  |  | -0.652 |  | Non-Toxic |  | -0.6261 |  |  |  | 0.3681 |  | Non-Toxic |  |  |  | log2FC (HUVEC [31]): -0.516; log2FC (HUVEC [21]): 0.6358; log2FC (HUVEC [32]): -0.0345; log2FC (HUVEC [33]): 0.2579; log2FC (HUVEC [34]): -0.646

— ChEMBL document CHEMBL3856209, “Novel pyrazolopyridine derivatives as potential angiogenesis inhibitors: Synthesis, biological evaluation and transcriptome-based mechanistic analysis” (Eur J Med Chem, 2016)
